Results of several laboratories.
AGTR2: Type-2 angiotensin II receptor (AGTR2, Homo sapiens, UniProt P50052)
Adora2a: Adenosine receptor A2a (Adora2a, Rattus norvegicus, UniProt P30543)
DRD1: D(1A) dopamine receptor (DRD1, Homo sapiens, UniProt P21728)
Urease: Urease (Canavalia ensiformis, UniProt P07374)

The Ki of `CCC(C)[C@H](NC(=O)c1cccc(C(=O)N(Cc2ccccc2)Cc2ccccc2)c1)C(=O)O` (stereo in doubt) is reported as 7500 nM (AGTR2; ligand displacement in cells, radioligand).
The Ki of `CCCN1CCCn2c1nc1c2c(=O)n(C)c(=O)n1C` is reported as 1290 nM (Adora2a; ligand displacement, radioligand; cell membranes).
`N#Cc1c(N)nc(SCC(N)=O)c(C#N)c1-c1ccc2c(c1)OCO2` has a Ki of 429 nM (Adora2a; ligand displacement, radioligand; cell membranes).
For `CC(C)CCCC(C)N1CCCn2c1nc1c2c(=O)n(C)c(=O)n1C` (centres unmarked), the Ki was 2030 nM (Adora2a; ligand displacement, radioligand; cell membranes).
The Ki of `CCC(C)[C@H](NC(=O)c1ccc(C)c(C(=O)N(Cc2ccccc2)Cc2ccccc2)c1)C(=O)O` (stereo in doubt) is reported as 2500 nM (AGTR2; ligand displacement in cells, radioligand).
With `CC1Cc2ccccc2N1C(=O)NCCCCN(C)[C@@H]1Cc2cccc3[nH]c(=O)n(c23)C1` (mixture of isomers) the Ki was > 10000 nM (DRD1; ligand displacement, radioligand).
The Ki of `Fc1ccc(C2=Nn3c(nnc3-c3cccc(Br)c3)SC2)cc1` is reported as 3620 nM (Urease; enzyme activity, inhibitor).
`CCN1CCCn2c1nc1c2c(=O)n(C)c(=O)n1C` has a Ki of 2650 nM (Adora2a; ligand displacement, radioligand; cell membranes).
The Ki of `COc1ccccc1N1CCN(CCCCN2CCc3ccccc3C2=O)CC1` is reported as 1620 nM (DRD1; cell-free assay, radioligand).
For `COc1cccc(-c2c(C#N)c(N)nc(SCC(N)=O)c2C#N)c1`, the Ki was 1200 nM (Adora2a; ligand displacement, radioligand; cell membranes).
The Ki of `CCC(C)[C@H](NC(=O)c1ccc(C)c(C(=O)N(CC)CC)c1)C(=O)O` (stereo in doubt) is reported as 2400 nM (AGTR2; ligand displacement in cells, radioligand).
`CCCC[C@H](NC(=O)[C@H](C)c1c(C)[nH]c2ccc(O)cc12)c1ncc(-c2cc3ccccc3nc2OC)[nH]1` gave a Ki of 2250 nM (Prostaglandin E2 receptor EP1 subtype (PTGER1, Homo sapiens, UniProt P34995); cell-free assay).
`Cc1nc2cc(OCCCCN3CCN(c4cccc(Cl)c4Cl)CC3)ccc2s1` gave a Ki of 340 nM (Sodium-dependent serotonin transporter (SLC6A4, Homo sapiens, UniProt P31645); ligand displacement, radioligand).
`CC(C)N1CCCn2c1nc1c2c(=O)n(C)c(=O)n1C` has a Ki of 4950 nM (Adora2a; ligand displacement, radioligand; cell membranes).
The Ki of `Cc1cccc(CSc2nc(N)c(C#N)c(-c3cccc(O)c3)c2C#N)n1` is reported as 20.6 nM (Adora2a; ligand displacement, radioligand; cell membranes).
`CCc1ccc(C(=O)N[C@H](C(=O)O)C(C)CC)cc1C(=O)N(CC)CC` (stereo in doubt) gave a Ki of 10000 nM (AGTR2; ligand displacement in cells, radioligand).
`N#Cc1c(N)nc(SCC(N)=O)c(C#N)c1-c1cccc(O)c1` gave a Ki of 751 nM (Adora2a; ligand displacement, radioligand; cell membranes).
With `CC(C)CN1CCCn2c1nc1c2c(=O)n(C)c(=O)n1C` the Ki was 870 nM (Adora2a; ligand displacement, radioligand; cell membranes).
`N#Cc1c(N)nc(SCc2cccc(C(=O)O)c2)c(C#N)c1-c1ccccc1` gave a Ki of 634 nM (Adora2a; ligand displacement, radioligand; cell membranes).
`CCCCCCN1CCCn2c1nc1c2c(=O)n(C)c(=O)n1C` gave a Ki of 820 nM (Adora2a; ligand displacement, radioligand; cell membranes).
For `CCC(C)[C@H](NC(=O)c1ccc(C)c(C(=O)N(CC)Cc2ccccc2)c1)C(=O)O` (stereo in doubt), the Ki was 3400 nM (AGTR2; ligand displacement in cells, radioligand).
The Ki of `CC(C)CC(C)N1CCCn2c1nc1c2c(=O)n(C)c(=O)n1C` (centres unmarked) is reported as 5370 nM (Adora2a; ligand displacement, radioligand; cell membranes).
For `CCC(C)[C@H](NC(=O)c1cccc(C(=O)N(C)Cc2ccccc2)c1)C(=O)O` (stereo in doubt), the Ki was 9000 nM (AGTR2; ligand displacement in cells, radioligand).
`CC(=O)NO` gave a Ki of 18100 nM (Urease; enzyme activity, inhibitor).
The Ki of `CCc1ccc(C(=O)N[C@H](C(=O)O)C(C)CC)cc1C(=O)N(Cc1ccccc1)Cc1ccccc1` (stereo in doubt) is reported as 4400 nM (AGTR2; ligand displacement in cells, radioligand).
The Ki of `N#Cc1c(N)nc(SCC(N)=O)c(C#N)c1-c1ccc(O)cc1` is reported as 338 nM (Adora2a; ligand displacement, radioligand; cell membranes).
